Results as given in ChEMBL document CHEMBL1926538, “3,5-Disubstituted-thiazolidine-2,4-dione analogs as anticancer agents: design, synthesis and biological characterization” (Eur J Med Chem, 2012).
Active and inactive are the calls of the source. No cut-off for these calls is given here.

Columns and labels:
[1] = Induction of apoptosis in human M12 cells assessed as late apoptotic cells at 20 uM after 24 hrs by annexinV-propidium iodide staining-based flow cytometric analysis (reference value: 4.7%); type: functional
U-937 [2] = assay: Induction of apoptosis in human U937 cells assessed as viable cells at 10 uM after 18 hrs by annexinV-propidium iodide staining-based flow cytometric analysis (reference value: 87.2%); type: functional; settings: U-937, 18 h, read-out: Activity
[3] = molecular target: Serine/threonine-protein kinase Chk2 (Homo sapiens) (UniProt O96017); assay: Inhibition of CHK2 at 10 uM
U-937 [4] = assay: Induction of apoptosis in human U937 cells assessed as necrotic cells at 10 uM after 3 hrs by annexinV-propidium iodide staining-based flow cytometric analysis (reference value: 2.3%); type: functional
DU-145 [5] = assay: Induction of apoptosis in human DU145 cells assessed as viable cells at 20 uM after 24 hrs by annexinV-propidium iodide staining-based flow cytometric analysis (reference value: 89%); type: functional; settings: DU-145, 24 h, read-out: Activity
U-937 [6] = assay: Induction of apoptosis in human U937 cells assessed as early apoptotic cells at 10 uM after 18 hrs by annexinV-propidium iodide staining-based flow cytometric analysis (reference value: 4.3%); type: functional
[7] = molecular target: Ribosomal protein S6 kinase alpha-5 (Homo sapiens) (UniProt O75582); assay: Inhibition of MSK1 at 10 uM
[8] = molecular target: Dual specificity mitogen-activated protein kinase kinase 1 (Homo sapiens) (UniProt Q02750); assay: Inhibition of MEK1 at 10 uM
U-937 [9] = assay: Induction of apoptosis in human U937 cells assessed as viable cells at 10 uM after 6 hrs by annexinV-propidium iodide staining-based flow cytometric analysis (reference value: 80.3%); type: functional; settings: U-937, 6 h, read-out: Activity
[10] = molecular target: Aurora kinase A (Homo sapiens) (UniProt O14965); assay: Inhibition of aurora A kinase at 10 uM
U-937 [11] = assay: Growth inhibition of human U937 cells after 24 hrs by MTS assay; type: functional, cell-based; settings: U-937, 24 h
How it was run: (§1)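 Cells in RPMI 1640 with 10% heat-inactivated FBS, seeded 2 × 10⁴ cells/well and exposed 24 h. MTS reagent added, then 1 h further incubation at 37 °C, 5% CO₂. Formazan absorbance read at 490 nm. Viability expressed as percentage of untreated controls.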

[12] = molecular target: 5'-AMP-activated protein kinase catalytic subunit alpha-2 (Homo sapiens) (UniProt P54646); assay: Inhibition of AMPK at 10 uM
U-937 [13] = assay: Induction of apoptosis in human U937 cells assessed as late apoptotic cells at 10 uM after 6 hrs by annexinV-propidium iodide staining-based flow cytometric analysis (reference value: 13.8%); type: functional
U-937 [14] = assay: Induction of apoptosis in human U937 cells assessed as late apoptotic cells at 10 uM after 3 hrs by annexinV-propidium iodide staining-based flow cytometric analysis (reference value: 8.6%); type: functional
U-937 [15] = assay: Induction of apoptosis in human U937 cells assessed as viable cells at 3 uM after 6 hrs by annexinV-propidium iodide staining-based flow cytometric analysis (reference value: 80.3%); type: functional; settings: U-937, 6 h, read-out: Activity
[16] = molecular target: Serine/threonine-protein kinase Chk1 (Homo sapiens) (UniProt O14757); assay: Inhibition of CHK1 at 10 uM
[17] = molecular target: Tyrosine-protein kinase BTK (Homo sapiens) (UniProt Q06187); assay: Inhibition of BTK at 10 uM
U-937 [18] = assay: Inhibition of PI3K-mediated Akt phosphorylation in human U937 cells at 3 uM after 1 hr by Western blot analysis; type: cell-based
[19] = molecular target: Mitogen-activated protein kinase kinase kinase kinase 4 (Homo sapiens) (UniProt O95819); assay: Inhibition of HGK at 10 uM
M12 = assay: Growth inhibition of human M12 cells after 24 hrs by MTS assay; type: functional, cell-based; how it was run: as §1
DU-145 [20] = assay: Growth inhibition of human DU145 cells after 24 hrs by MTS assay; type: functional, cell-based; how it was run: as §1
DU-145 [21] = assay: Induction of apoptosis in human DU145 cells assessed as early apoptotic cells at 20 uM after 24 hrs by annexinV-propidium iodide staining-based flow cytometric analysis (reference value: 3.8%); type: functional
U-937 [22] = assay: Growth inhibition of human U937 cells after 72 hrs by MTS assay in presence of 320 uM AMPK activator AICA; type: functional, cell-based
How it was run: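 U937 cells exposed 72 h, with or without AICA 320 µM, then MTS added. Absorbance read at 490 nm, expressed as percentage of untreated controls. Data are mean percentage viability, n = 6, error bars SEM.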

[23] = Inhibition of P70S6K at 10 uM
U-937 [24] = assay: Cell cycle arrest in human U937 cells assessed as accumulation at S-phase after 24 hrs by propidium iodide staining-based flow cytometric analysis; type: functional
How it was run: (§2)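 Cells cultured in RPMI 1640 with 10% FBS and treated 24 h at the indicated concentrations. Stained with propidium iodide for 4 h at 4 °C in the dark. Flow cytometry gave the percentage of cells in G₀/G₁, S, G₂/M and sub-G₁ phases.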

[25] = molecular target: Serine/threonine-protein kinase pim-2 (Homo sapiens) (UniProt Q9P1W9); assay: Inhibition of PIM2 at 10 uM
[26] = molecular target: Phosphatidylinositol 4,5-bisphosphate 3-kinase catalytic subunit alpha isoform (Homo sapiens) (UniProt P42336); assay: Inhibition of PI3Kalpha at 10 uM
[27] = molecular target: Rho-associated protein kinase 2 (Homo sapiens) (UniProt O75116); assay: Inhibition of ROCK2 at 10 uM
[28] = Inhibition of MSK2 at 10 uM
U-937 [29] = assay: Induction of apoptosis in human U937 cells assessed as early apoptotic cells at 3 uM after 18 hrs by annexinV-propidium iodide staining-based flow cytometric analysis (reference value: 4.3%); type: functional
U-937 [30] = assay: Cell cycle arrest in human U937 cells assessed as decrease in G1/G0-phase population at 10 uM after 24 hrs by propidium iodide staining-based flow cytometric analysis; type: functional; how it was run: as §2
[31] = Inhibition of PKA at 10 uM
[32] = molecular target: Tyrosine-protein kinase Lck (Homo sapiens) (UniProt P06239); assay: Inhibition of LCK at 10 uM
[33] = Induction of apoptosis in human M12 cells assessed as early apoptotic cells at 20 uM after 24 hrs by annexinV-propidium iodide staining-based flow cytometric analysis (reference value: 13.6%); type: functional
DU-145 [34] = assay: Inhibition of PI3K-mediated Akt phosphorylation in human DU145 cells at 10 to 20 uM after 24 hrs by Western blot analysis; type: cell-based
How it was run: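 DU145 cells were grown in RPMI 1640 with 10% FBS and treated for 24 h at the indicated concentrations. Lysates were immunoblotted with phospho-Akt (Ser473) primary antibody (1:1000) and HRP secondary (1:2000), then detected by chemiluminescence. α-Tubulin reprobing checked loading.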

[35] = molecular target: RAC-alpha serine/threonine-protein kinase (Homo sapiens) (UniProt P31749); assay: Inhibition of AKT1 at 10 uM

Dual specificity mitogen-activated protein kinase kinase 1 (Homo sapiens), sequence (Q02750 whole entry): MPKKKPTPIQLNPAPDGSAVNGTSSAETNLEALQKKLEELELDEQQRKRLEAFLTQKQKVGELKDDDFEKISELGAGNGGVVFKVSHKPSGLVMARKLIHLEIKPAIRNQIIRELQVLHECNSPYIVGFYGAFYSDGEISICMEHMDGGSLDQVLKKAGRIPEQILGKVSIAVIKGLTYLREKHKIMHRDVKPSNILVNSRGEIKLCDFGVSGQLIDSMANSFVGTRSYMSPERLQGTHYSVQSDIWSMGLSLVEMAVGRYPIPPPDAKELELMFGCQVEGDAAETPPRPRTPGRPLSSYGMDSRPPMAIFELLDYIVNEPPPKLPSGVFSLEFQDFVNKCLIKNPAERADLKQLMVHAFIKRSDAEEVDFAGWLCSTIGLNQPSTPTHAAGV
Aurora kinase A (Homo sapiens), sequence (O14965 whole entry): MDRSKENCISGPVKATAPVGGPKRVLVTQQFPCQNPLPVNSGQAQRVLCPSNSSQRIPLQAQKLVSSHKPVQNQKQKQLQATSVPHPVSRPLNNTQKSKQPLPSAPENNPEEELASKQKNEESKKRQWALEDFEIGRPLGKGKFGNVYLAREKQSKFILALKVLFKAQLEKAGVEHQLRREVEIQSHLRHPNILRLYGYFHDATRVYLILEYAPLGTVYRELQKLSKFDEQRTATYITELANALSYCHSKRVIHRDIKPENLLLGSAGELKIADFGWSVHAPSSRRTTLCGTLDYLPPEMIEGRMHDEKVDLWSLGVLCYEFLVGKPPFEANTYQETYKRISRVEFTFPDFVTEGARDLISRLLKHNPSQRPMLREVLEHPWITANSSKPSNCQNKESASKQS
Tyrosine-protein kinase BTK (Homo sapiens), sequence (Q06187 whole entry): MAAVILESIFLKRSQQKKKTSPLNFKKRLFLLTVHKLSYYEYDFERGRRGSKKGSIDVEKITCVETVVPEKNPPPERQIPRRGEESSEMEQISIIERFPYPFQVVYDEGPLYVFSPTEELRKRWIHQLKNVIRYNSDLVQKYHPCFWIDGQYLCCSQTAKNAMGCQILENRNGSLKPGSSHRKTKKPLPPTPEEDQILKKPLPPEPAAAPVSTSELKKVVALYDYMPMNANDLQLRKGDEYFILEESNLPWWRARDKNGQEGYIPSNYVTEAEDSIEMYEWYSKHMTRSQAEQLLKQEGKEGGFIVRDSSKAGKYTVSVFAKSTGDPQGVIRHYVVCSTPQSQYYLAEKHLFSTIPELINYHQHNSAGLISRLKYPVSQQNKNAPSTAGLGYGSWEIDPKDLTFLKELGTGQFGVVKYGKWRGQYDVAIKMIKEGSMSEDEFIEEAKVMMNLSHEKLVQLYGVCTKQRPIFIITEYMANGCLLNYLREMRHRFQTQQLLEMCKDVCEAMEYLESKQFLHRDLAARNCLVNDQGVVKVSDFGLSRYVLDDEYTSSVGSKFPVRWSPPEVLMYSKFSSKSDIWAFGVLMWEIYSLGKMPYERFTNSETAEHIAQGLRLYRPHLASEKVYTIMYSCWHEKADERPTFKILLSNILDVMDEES
Serine/threonine-protein kinase Chk2 (Homo sapiens), sequence (O96017 whole entry): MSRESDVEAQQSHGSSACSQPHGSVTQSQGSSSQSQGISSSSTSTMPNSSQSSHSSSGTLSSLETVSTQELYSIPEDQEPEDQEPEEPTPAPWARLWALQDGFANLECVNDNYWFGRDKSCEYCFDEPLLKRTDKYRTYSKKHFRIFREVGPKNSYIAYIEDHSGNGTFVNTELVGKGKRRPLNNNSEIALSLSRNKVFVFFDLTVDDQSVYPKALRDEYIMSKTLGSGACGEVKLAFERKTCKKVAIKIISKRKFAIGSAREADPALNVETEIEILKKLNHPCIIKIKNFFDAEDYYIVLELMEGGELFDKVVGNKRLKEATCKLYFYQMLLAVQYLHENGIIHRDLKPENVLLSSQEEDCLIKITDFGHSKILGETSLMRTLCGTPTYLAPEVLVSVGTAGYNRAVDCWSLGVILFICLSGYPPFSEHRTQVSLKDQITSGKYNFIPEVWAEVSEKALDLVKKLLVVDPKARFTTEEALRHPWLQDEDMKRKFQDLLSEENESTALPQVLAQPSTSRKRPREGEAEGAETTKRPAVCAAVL
5'-AMP-activated protein kinase catalytic subunit alpha-2 (Homo sapiens), sequence (P54646 whole entry, looked up): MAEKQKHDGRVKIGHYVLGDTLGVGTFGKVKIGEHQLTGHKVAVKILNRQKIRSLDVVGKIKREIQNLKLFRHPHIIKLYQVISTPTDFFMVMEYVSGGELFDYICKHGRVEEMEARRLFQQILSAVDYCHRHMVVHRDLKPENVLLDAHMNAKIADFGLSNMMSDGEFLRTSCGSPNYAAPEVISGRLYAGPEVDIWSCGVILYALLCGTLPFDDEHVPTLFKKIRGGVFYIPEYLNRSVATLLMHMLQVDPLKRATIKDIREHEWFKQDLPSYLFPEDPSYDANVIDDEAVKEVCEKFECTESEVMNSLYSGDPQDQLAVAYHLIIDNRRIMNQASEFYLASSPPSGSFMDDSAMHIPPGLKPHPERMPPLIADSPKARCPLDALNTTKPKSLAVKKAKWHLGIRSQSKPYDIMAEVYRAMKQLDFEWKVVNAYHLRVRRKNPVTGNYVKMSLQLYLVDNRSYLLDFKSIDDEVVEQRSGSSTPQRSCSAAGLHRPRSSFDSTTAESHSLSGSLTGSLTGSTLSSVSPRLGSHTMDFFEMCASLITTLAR
Rho-associated protein kinase 2 (Homo sapiens), sequence (O75116 whole entry, looked up): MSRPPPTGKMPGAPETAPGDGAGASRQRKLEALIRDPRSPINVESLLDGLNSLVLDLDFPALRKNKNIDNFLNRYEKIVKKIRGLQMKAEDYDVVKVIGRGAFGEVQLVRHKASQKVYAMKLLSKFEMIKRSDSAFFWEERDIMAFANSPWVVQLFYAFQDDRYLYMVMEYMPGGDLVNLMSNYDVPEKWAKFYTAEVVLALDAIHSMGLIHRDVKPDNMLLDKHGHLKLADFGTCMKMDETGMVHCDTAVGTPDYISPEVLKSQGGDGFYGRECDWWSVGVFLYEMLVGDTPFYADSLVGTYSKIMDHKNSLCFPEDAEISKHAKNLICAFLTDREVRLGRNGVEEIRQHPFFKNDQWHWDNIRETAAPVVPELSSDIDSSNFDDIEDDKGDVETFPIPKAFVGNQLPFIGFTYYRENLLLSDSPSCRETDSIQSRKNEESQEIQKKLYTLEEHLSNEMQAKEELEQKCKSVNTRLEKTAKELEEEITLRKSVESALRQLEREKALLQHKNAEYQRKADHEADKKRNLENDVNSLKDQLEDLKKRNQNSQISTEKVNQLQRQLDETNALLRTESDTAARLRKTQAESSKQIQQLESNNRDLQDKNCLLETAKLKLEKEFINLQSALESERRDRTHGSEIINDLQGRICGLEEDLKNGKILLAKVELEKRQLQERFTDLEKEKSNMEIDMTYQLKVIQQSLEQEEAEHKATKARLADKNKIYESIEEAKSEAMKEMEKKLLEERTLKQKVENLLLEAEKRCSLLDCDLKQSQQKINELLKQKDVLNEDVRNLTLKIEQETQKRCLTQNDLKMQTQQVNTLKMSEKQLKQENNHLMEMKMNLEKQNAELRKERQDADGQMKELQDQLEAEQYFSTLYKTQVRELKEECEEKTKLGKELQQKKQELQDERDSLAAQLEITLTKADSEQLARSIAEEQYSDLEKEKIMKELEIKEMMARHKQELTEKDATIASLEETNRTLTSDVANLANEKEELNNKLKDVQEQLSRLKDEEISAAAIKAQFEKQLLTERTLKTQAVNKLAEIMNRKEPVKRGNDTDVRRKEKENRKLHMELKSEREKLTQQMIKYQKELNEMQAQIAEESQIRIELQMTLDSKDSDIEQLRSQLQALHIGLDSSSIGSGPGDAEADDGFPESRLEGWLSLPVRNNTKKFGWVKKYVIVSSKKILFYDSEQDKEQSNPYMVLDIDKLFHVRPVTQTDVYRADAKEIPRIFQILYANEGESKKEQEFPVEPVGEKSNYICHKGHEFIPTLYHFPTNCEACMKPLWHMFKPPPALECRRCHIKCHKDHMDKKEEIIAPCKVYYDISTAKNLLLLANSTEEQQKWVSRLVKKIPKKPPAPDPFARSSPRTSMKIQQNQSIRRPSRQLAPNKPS
Serine/threonine-protein kinase pim-2 (Homo sapiens), sequence (Q9P1W9 whole entry, looked up, canonical isoform): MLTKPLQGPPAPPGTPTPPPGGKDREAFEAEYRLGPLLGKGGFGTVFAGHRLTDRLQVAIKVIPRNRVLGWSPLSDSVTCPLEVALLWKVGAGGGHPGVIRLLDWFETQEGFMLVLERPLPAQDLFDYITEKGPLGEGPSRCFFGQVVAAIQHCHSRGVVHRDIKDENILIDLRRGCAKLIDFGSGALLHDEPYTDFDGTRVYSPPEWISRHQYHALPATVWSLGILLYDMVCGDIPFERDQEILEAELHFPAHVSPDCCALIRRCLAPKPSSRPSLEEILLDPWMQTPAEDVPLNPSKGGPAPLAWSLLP
Tyrosine-protein kinase Lck (Homo sapiens), sequence (P06239 2-509 limits assumed): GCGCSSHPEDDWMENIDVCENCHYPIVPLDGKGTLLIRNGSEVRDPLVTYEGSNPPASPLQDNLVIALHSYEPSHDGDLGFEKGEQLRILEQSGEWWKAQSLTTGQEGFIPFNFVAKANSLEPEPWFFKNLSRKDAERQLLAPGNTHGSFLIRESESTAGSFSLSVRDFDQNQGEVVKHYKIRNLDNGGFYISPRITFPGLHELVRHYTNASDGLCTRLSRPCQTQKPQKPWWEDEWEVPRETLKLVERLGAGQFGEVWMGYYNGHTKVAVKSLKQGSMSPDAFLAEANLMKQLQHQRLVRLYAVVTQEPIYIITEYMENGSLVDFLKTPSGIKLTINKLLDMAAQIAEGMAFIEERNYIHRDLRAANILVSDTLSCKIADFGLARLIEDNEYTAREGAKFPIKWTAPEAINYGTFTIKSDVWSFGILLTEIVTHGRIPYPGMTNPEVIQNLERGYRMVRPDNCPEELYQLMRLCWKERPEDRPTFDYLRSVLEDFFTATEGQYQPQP

- inhibition [3]: 8%
- inhibition [7]: 6%
- inhibition [8]: 69%
- inhibition [10]: -4%
- IC50 (U-937 [11]): 3.4 µM
- inhibition [12]: 76%
- inhibition [16]: 11%
- inhibition [17]: 12%
- inhibition [19]: -1%
- inhibition [23]: 5%
- inhibition [25]: 38%
- inhibition [26]: 45%
- inhibition [27]: -1%
- inhibition [28]: 3%
- inhibition [31]: -3%
- inhibition [32]: 4%
- inhibition [35]: 3%
SMILES: NCCN1C(=O)S/C(=C\CCC2CCCCC2)C1=O
- Activity [1]: 60.5%
- viability at 10 µM (U-937 [2]): 42.9%
- Activity (U-937 [4]): 2.4%
- viability at 20 µM (DU-145 [5]): 65.5%
- Activity (U-937 [6]): 15%
- viability at 10 µM (U-937 [9]): 40.2%
- Activity (U-937 [13]): 40.2%
- Activity (U-937 [14]): 11%
- viability at 3 µM (U-937 [15]): 75.7%
- inhibition (U-937 [18]): Active
- growth inhibition (GI) (M12): Active
- growth inhibition (GI) (DU-145 [20]): Active
- Activity (DU-145 [21]): 8.3%
- growth inhibition (GI) (U-937 [22]): Active
- Activity (U-937 [24]): Dose-dependent effect
- Activity (U-937 [29]): 3.5%
- Activity (U-937 [30]): Active
- Activity [33]: 29.2%
- inhibition (DU-145 [34]): Active
